ChEMBL document CHEMBL1275350, “First in class, potent, and orally bioavailable NADPH oxidase isoform 4 (Nox4) inhibitors for the treatment of idiopathic pulmonary fibrosis” (J Med Chem, 2010)

Tests used:
[1] = molecular target: T1, NADPH oxidase 4 (Homo sapiens, UniProt Q9NPH5); test: Inhibition of human NOX4 overexpressed in T-REx-293 cell membrane assessed as ROS production by cell free assay in presence of NADPH; settings: in the assay text read “T-REx-293 cell membrane” for “human PMN cell membrane”
T1 sequence (Q9NPH5 whole entry): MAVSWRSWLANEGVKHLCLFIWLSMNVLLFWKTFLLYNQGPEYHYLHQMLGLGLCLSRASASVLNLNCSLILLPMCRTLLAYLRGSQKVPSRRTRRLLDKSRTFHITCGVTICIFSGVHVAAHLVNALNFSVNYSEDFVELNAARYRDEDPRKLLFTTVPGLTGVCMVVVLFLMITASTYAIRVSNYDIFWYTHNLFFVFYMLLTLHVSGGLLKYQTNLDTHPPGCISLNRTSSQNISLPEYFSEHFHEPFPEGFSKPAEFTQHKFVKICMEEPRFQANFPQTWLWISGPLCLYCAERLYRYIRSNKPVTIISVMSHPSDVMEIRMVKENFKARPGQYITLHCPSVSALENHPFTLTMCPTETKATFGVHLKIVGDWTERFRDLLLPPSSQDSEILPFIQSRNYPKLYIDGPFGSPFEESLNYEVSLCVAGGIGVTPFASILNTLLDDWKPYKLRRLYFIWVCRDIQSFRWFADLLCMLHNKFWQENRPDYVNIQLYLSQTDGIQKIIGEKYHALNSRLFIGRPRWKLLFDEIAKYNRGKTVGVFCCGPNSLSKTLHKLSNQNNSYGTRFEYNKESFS
How it was run: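 hNOX4 T-REx-293 cells induced with tetracycline (1 μg/mL, 24 h), sonicated in sucrose/NaCl/EGTA PBS buffer pH 7.4, membranes taken from a sucrose gradient. NADPH-triggered ROS measured by Amplex Red/HRP in PBS, with compound at 1 nM–100 μM, 20 min at 37 °C. Ki by Cheng-Prusoff from ≥3 triplicate experiments.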

[2] = Intrinsic clearance in Sprague-Dawley rat liver microsomes assessed per mg of protein at 0.5 uM; type: ADME, Microsome
How it was run: (§1)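 Phase I stability assay in pooled liver microsomes (human: male and female; rat: male Sprague-Dawley). Microsomes at 0.5 mg/mL final in 0.1 M phosphate pH 7.4. Compound 0.5 μM final, 0.25% DMSO. Preincubated at 37 °C, reaction started with 1 mM NADPH. Sampled at 0, 5, 15, 30 and 45 min, with a 45 min minus-NADPH control. Methanol quench with internal standard, LC/MS-MS, intrinsic clearance calculated.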

[3] = Permeability across human Caco-2 cell membrane at 10 uM after 2 hrs; type: ADME, cell-based
How it was run: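 Caco-2 monolayers grown 20 days in DMEM, used when TEER >800 Ω·cm2. Dosed at 10 μM final in HBSS pH 6.5 with 1% DMSO, apical-to-basolateral and basolateral-to-apical. Incubated 2 h at 37 °C, both compartments sampled, LC-MS/MS with five-point calibration. Papp = (dQ/dt)/(C0A).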

[4] = Intrinsic clearance in human liver microsomes assessed as per mg of protein at 0.5 uM; type: ADME, Microsome; how it was run: as §1
[5] = AUC (infinity) in Sprague-Dawley rat at 10 mg/kg, po; type: ADME, organism-based; set-up: time infinity, dose 10 mg/kg, route oral; settings: plasma
How it was run: (§2)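 Parallel design with six male rats: three given 5 mg/kg iv in EDPW (10% EtOH, 10% DMA, 30% PG, 50% water), three given 10 mg/kg orally in aqueous 0.5% CMC with 0.25% Tween 20. Carotid cannula blood sampled up to 24 h. Plasma levels by LC/MS/MS (LLOQ 1.00 ng/mL). Noncompartmental analysis.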

[6] = Oral bioavailability in Sprague-Dawley rat at 10 mg/kg; type: ADME, organism-based; settings: in vivo
How it was run: (§3)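 Parallel design in male rats, three per group. Group 1: 5 mg/kg iv in EDPW (10% EtOH, 10% DMA, 30% PG, 50% water). Group 2: 10 mg/kg oral in aqueous 0.5% CMC with 0.25% Tween 20. Carotid cannula blood drawn up to 24 h. Plasma measured by LC/MS/MS (LLOQ 1.00 ng/mL), noncompartmental analysis.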

[7] = Cmax in Sprague-Dawley rat at 10 mg/kg, po; type: ADME, organism-based; set-up: dose 10 mg/kg, route oral; settings: in vivo; how it was run: as §2
[8] = Tmax in Sprague-Dawley rat at 10 mg/kg, po; type: ADME, organism-based; set-up: dose 10 mg/kg, route oral; settings: in vivo; how it was run: as §3
[9] = Half life in Sprague-Dawley rat at 10 mg/kg, po; type: ADME, organism-based; set-up: dose 10 mg/kg, route oral; settings: in vivo; how it was run: as §2
[10] = AUC (infinity) in Sprague-Dawley rat at 5 mg/kg, iv; type: ADME, organism-based; set-up: time infinity, dose 5 mg/kg, route intravenous; settings: plasma; how it was run: as §2
[11] = Cmax in Sprague-Dawley rat at 5 mg/kg, iv; type: ADME, organism-based; set-up: dose 5 mg/kg, route intravenous; settings: in vivo; how it was run: as §2
[12] = Clearance in Sprague-Dawley rat at 10 mg/kg, po; type: ADME, organism-based; set-up: dose 10 mg/kg, route oral; settings: in vivo; how it was run: as §2
[13] = Half life in Sprague-Dawley rat at 5 mg/kg, iv; type: ADME, organism-based; set-up: dose 5 mg/kg, route intravenous; settings: in vivo; how it was run: as §2
[14] = Clearance in Sprague-Dawley rat at 5 mg/kg, iv; type: ADME, organism-based; set-up: dose 5 mg/kg, route intravenous; settings: in vivo; how it was run: as §2
[15] = Volume of distribution at steady state in Sprague-Dawley rat at 5 mg/kg, iv; type: ADME, organism-based; set-up: dose 5 mg/kg, route intravenous; settings: in vivo, read-out: Vdss; how it was run: as §3
[16] = molecular target: NADPH oxidase 2 (Homo sapiens, UniProt P04839); test: Inhibition of human NOX2 overexpressed in […] cell membrane assessed as ROS production by cell free assay in presence of NADPH
How it was run: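 Nox2 source: membranes from human polymorphonuclear cells, sonicated and collected at the 17/40% sucrose interface. ROS read by Amplex Red/HRP in PBS after NADPH addition, with compound at 1 nM–100 μM for 20 min at 37 °C. Background taken without membranes or agonist. Ki via Cheng-Prusoff, mean of ≥3 experiments in triplicate.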

[17] = molecular target: Xanthine dehydrogenase/oxidase (Homo sapiens, UniProt P47989); test: Inhibition of xanthine oxidase by in vitro enzymatic assay in presence of xanthine
How it was run: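 Cell-free Amplex Red read-out: xanthine oxidase incubated in PBS with Amplex Red, HRP and cofactors; ROS production started by adding xanthine. Compound at rising concentrations from 1 nM to 100 μM, 20 min at 37 °C, then read on a plate reader. Background taken without enzyme or without agonist. Ki by Cheng-Prusoff, mean of at least three experiments run in triplicate.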

[18] = system: Rattus norvegicus; test: Hepatic blood flow in Sprague-Dawley rat at 5 mg/kg, iv; type: ADME, organism-based, Liver; set-up: dose 5 mg/kg, route intravenous; settings: in vivo
[19] = AUC (infinity) in Sprague-Dawley rat at 1 mg/kg, iv; type: ADME, organism-based; set-up: time infinity, dose 1 mg/kg, route intravenous; settings: plasma
[20] = AUC (infinity) in Sprague-Dawley rat at 5 mg/kg, sc; type: ADME, organism-based; set-up: time infinity, dose 5 mg/kg, route subcutaneous; settings: plasma
[21] = Cmax in Sprague-Dawley rat at 1 mg/kg, iv; type: ADME, organism-based; set-up: dose 1 mg/kg, route intravenous; settings: in vivo
[22] = Tmax in Sprague-Dawley rat at 1 mg/kg, iv; type: ADME, organism-based; set-up: dose 1 mg/kg, route intravenous; settings: in vivo
[23] = Half life in Sprague-Dawley rat at 1 mg/kg, iv; type: ADME, organism-based; set-up: dose 1 mg/kg, route intravenous; settings: in vivo
[24] = Clearance in Sprague-Dawley rat at 1 mg/kg, iv; type: ADME, organism-based; set-up: dose 1 mg/kg, route intravenous; settings: in vivo
[25] = Volume of distribution at steady state in Sprague-Dawley rat at 1 mg/kg, iv; type: ADME, organism-based; set-up: dose 1 mg/kg, route intravenous; settings: in vivo, read-out: Vdss
[26] = Bioavailability in Sprague-Dawley rat at 5 mg/kg, sc; type: ADME, organism-based; settings: in vivo
[27] = Cmax in Sprague-Dawley rat at 5 mg/kg, sc; type: ADME, organism-based; set-up: dose 5 mg/kg, route subcutaneous; settings: in vivo
[28] = Tmax in Sprague-Dawley rat at 5 mg/kg, sc; type: ADME, organism-based; set-up: dose 5 mg/kg, route subcutaneous; settings: in vivo
[29] = Half life in Sprague-Dawley rat at 5 mg/kg, sc; type: ADME, organism-based; set-up: dose 5 mg/kg, route subcutaneous; settings: in vivo

NADPH oxidase 2, sequence (P04839 whole entry): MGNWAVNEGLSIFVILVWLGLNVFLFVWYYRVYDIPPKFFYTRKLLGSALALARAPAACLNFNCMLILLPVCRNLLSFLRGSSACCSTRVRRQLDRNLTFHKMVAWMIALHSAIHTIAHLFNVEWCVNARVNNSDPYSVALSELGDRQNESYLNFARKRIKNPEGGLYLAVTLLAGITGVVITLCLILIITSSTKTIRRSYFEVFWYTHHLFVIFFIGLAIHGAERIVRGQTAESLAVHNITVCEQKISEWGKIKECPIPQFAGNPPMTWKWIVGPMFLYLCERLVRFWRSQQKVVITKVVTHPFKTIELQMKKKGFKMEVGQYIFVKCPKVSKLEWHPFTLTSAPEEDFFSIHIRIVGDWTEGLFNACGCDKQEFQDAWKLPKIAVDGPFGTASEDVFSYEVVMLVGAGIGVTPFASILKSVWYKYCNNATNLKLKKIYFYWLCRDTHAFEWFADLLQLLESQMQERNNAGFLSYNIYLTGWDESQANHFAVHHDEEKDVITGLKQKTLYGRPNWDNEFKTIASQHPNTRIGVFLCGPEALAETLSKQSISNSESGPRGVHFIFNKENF
Xanthine dehydrogenase/oxidase, sequence (P47989 whole entry): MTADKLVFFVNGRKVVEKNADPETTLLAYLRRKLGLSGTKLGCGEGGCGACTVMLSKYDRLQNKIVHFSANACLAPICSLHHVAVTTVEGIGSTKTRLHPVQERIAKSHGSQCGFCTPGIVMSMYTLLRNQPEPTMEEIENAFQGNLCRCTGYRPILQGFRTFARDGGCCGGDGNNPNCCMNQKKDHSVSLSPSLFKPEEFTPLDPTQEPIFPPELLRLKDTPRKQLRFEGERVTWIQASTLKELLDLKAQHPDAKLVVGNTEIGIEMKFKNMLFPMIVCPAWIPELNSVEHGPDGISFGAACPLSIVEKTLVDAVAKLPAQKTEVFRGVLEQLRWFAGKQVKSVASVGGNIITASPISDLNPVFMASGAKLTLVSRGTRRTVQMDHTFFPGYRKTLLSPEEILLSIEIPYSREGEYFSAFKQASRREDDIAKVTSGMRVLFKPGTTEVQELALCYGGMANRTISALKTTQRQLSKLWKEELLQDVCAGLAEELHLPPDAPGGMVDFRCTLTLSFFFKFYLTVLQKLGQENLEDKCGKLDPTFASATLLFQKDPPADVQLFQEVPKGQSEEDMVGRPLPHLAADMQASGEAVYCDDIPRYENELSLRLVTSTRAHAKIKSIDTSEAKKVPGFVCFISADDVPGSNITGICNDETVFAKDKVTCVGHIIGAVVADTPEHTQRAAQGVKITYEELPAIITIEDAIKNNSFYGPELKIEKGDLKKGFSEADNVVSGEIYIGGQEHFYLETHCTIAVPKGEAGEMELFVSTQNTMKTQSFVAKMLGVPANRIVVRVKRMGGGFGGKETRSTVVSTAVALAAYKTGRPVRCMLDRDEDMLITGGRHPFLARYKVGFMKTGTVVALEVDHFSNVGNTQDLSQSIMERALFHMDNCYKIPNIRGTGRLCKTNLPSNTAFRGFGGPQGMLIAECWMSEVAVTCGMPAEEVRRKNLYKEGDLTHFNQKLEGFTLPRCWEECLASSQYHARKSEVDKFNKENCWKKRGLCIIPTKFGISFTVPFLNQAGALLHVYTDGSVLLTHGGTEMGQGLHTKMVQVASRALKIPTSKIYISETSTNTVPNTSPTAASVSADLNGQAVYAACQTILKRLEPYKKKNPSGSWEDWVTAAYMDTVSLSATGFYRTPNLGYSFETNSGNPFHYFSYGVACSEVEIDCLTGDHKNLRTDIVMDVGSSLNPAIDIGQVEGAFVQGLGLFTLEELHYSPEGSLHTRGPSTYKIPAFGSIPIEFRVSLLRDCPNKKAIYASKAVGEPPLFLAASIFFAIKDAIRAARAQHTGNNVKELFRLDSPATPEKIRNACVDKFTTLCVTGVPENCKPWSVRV

SMILES | Ki [1] [nM] | microsomal CLint at 0.5 µM [2] [µL/min/mg] | Papp at 2 h, 10 µM [3] [×10⁻⁶ cm/s] | microsomal CLint at 0.5 µM [4] [µL/min/mg] | AUC(0-inf) [5] [ng·h/mL] | bioavailability [6] [%] | Cmax [7] [ng/mL] | Tmax [8] [min] | half-life [9] [min] | AUC(0-inf) [10] [ng·h/mL] | Cmax [11] [ng/mL] | CL/F [12] [mL/min/kg] | half-life [13] [min] | clearance [14] [mL/min/kg] | Vd [15] [L/kg] | further results
O=c1c2c(COCc3ccccc3)n(Cc3cnccn3)c(=O)cc2[nH]n1-c1ccccc1Cl | 95 | 49.5 | 78.6 | 32.4 | 8930 | 29 | 6080 | 15 | 143 | 15400 | 36800 | 20 | 188 | 5.5 | 0.35 | –
Cc1c2c(=O)n(-c3ccccc3)[nH]c2cc(=O)n1Cc1cccnc1 | 373 | 97.1 | 79.2 | – | 417 | 22 | 575 | 15 | 72 | – | – | – | – | – | – | Ki [16]: 4720 nM; Ki [17]: > 30000 nM; QH [18]: 55 mL/min/kg; AUC(0-inf) [19]: 196 ng·h/mL; AUC(0-inf) [20]: 815 ng·h/mL; Cmax [21]: 271 ng/mL; Tmax [22]: 4.8 min; half-life [23]: 24 min; clearance [24]: 85.2 mL/min/kg; Vd [25]: 2.36 L/kg; bioavailability [26]: 87%; Cmax [27]: 678 ng/mL; Tmax [28]: 30 min; half-life [29]: 42 min
O=c1c2c(CN3CCCC3)n(CCc3ccccn3)c(=O)cc2[nH]n1-c1ccc(F)cc1Cl | 114 | 62.3 | 7.3 | 45.4 | 2430 | 39 | 2830 | 19.8 | 67.8 | 3130 | 6190 | 73.2 | 198 | 26.8 | 1.49 | –
